ChEMBL document CHEMBL1149773, “Synthesis, determination of the lipophilicity, anticancer and antimicrobial properties of some fused 1,2,4-triazole derivatives” (Eur J Med Chem, 2008)
≈ marks a conversion by molar mass, not a printed value.

Tests used:
[1] = Antiproliferative activity against human skin fibroblast assessed as cell viability at 100 uM by MTT assay; format: cell-based; settings: human skin fibroblasts, read-out: Activity
Outline: (§1)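 MTT viability assay on primary human skin fibroblasts grown in DMEM with 10% FBS and penicillin/streptomycin. Compounds were dissolved in DMSO and given at 1, 50 or 100 µM for 24 h. Cells were washed in HEPES-buffered medium (pH 7.4) and then given MTT 0.5 mg mL⁻¹ for 45 min at 37 °C. Formazan was dissolved in DMSO and read at 570 nm. Viability is % of control; three independent measurements.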

[2] = Lipophilicity, log kw in methanol aqueous system at pH 3.5; format: physicochemical
Outline: (§2)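 RP-HPLC on an octadecyl silica column (150 × 4.6 mm, 5 µm) at 22 ± 1 °C, flow 1.0 mL min⁻¹, UV detection at 254 nm. Mobile phase was methanol, acetonitrile or dioxane with water and 0.01 M phosphate buffer pH 3.5 containing 0.05 M DEA. log k_W was extrapolated to pure water by regression.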

HeLa [3] = test: Antiproliferative activity against human HeLa cells assessed as cell viability at 1 uM by MTT assay; format: functional; settings: read-out: Activity
Outline: (§3)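 Log-phase cells, kept in supplemented RPMI 1640 (HSF in DMEM/10% FBS) at 37 °C, 5% CO2, were exposed 24 h to 1, 50 or 100 µM compound from DMSO. They were washed, given 0.5 mg/mL MTT in HEPES buffer pH 7.4 for 45 min at 37 °C, and formazan was dissolved in DMSO and read at 570 nm. Values are % viability versus control from three independent measurements.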

[4] = Lipophilicity, log kw in acetonitrile aqueous system at pH 3.5; format: physicochemical; outline: as §2
[5] = Antiproliferative activity against human RPMI cells assessed as cell viability at 50 uM by MTT assay; format: functional; settings: read-out: Activity; outline: as §3
[6] = Antiproliferative activity against human skin fibroblast assessed as cell viability at 50 uM by MTT assay; format: cell-based; settings: human skin fibroblasts, read-out: Activity; outline: as §1
[7] = Lipophilicity, log kw in dioxane aqueous system at pH 3.5; format: physicochemical; settings: buffer; outline: as §2
[8] = Antiproliferative activity against human skin fibroblast assessed as cell viability at 1 uM by MTT assay; format: cell-based; settings: human skin fibroblasts, read-out: Activity; outline: as §3
[9] = Antiproliferative activity against human RPMI cells assessed as cell viability at 100 uM by MTT assay; format: functional; settings: read-out: Activity; outline: as §3
HeLa [10] = test: Antiproliferative activity against human HeLa cells assessed as cell viability at 100 uM by MTT assay; format: functional; settings: read-out: Activity; outline: as §3
HeLa [11] = test: Antiproliferative activity against human HeLa cells assessed as cell viability at 50 uM by MTT assay; format: functional; settings: read-out: Activity; outline: as §3
[12] = Antiproliferative activity against human RPMI cells assessed as cell viability at 1 uM by MTT assay; format: functional; settings: read-out: Activity; outline: as §3
Klebsiella aerogenes [13] = test: Antimicrobial activity against Enterobacter aerogenes at 100 ug/mL by disc-diffusion method; format: functional; settings: read-out: IZ
Outline: (§4)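 Kirby–Bauer disc diffusion: 5 mm paper discs soaked in compound solution in DMSO (100 or 200 µg/mL; reference drugs 200 µg/mL) and laid on inoculated Mueller-Hinton agar (bacteria) or Sabouraud agar (C. albicans, Aspergillus). DMSO discs were the control. Plates ran 24 h at 35 °C. Inhibition zone diameter was scored 0–10 mm R, 11–16 mm I, 17–25 mm S; triplicate.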

Streptococcus pyogenes [14] = test: Antimicrobial activity against Streptococcus pyogenes at 100 ug/mL by disc-diffusion method; format: functional; settings: read-out: IZ; outline: as §4
Streptococcus pyogenes [15] = test: Antimicrobial activity against Streptococcus pyogenes at 200 ug/mL by disc-diffusion method; format: functional; settings: read-out: IZ; outline: as §4
[16] = system: Staphylococcus epidermidis; test: Antimicrobial activity against Staphylococcus epidermidis at 100 ug/mL by disc-diffusion method; format: functional; settings: read-out: IZ; outline: as §4
Klebsiella pneumoniae [17] = test: Antimicrobial activity against Klebsiella pneumoniae at 100 ug/mL by disc-diffusion method; format: functional; settings: read-out: IZ; outline: as §4
Klebsiella aerogenes [18] = test: Antimicrobial activity against Enterobacter aerogenes at 200 ug/mL by disc-diffusion method; format: functional; settings: read-out: IZ; outline: as §4
Candida albicans [19] = test: Antimicrobial activity against Candida albicans ATCC 10231 at 200 ug/mL by disc-diffusion method; format: functional; settings: read-out: IZ; outline: as §4
Staphylococcus aureus [20] = test: Antimicrobial activity against Staphylococcus aureus ATCC 25923 at 100 ug/mL by disc-diffusion method; format: functional; settings: read-out: IZ; outline: as §4
Pseudomonas aeruginosa [21] = test: Antimicrobial activity against Pseudomonas aeruginosa ATCC 27853 at 100 ug/mL by disc-diffusion method; format: functional; settings: read-out: IZ; outline: as §4
Klebsiella pneumoniae [22] = test: Antimicrobial activity against Klebsiella pneumoniae at 200 ug/mL by disc-diffusion method; format: functional; settings: read-out: IZ; outline: as §4
Escherichia coli [23] = test: Antimicrobial activity against Escherichia coli ATCC 25922 at 200 ug/mL by disc-diffusion method; format: functional; settings: read-out: IZ; outline: as §4
Pseudomonas aeruginosa [24] = test: Antimicrobial activity against Pseudomonas aeruginosa ATCC 27853 at 200 ug/mL by disc-diffusion method; format: functional; settings: read-out: IZ; outline: as §4
Proteus vulgaris [25] = test: Antimicrobial activity against Proteus vulgaris at 200 ug/mL by disc-diffusion method; format: functional; settings: read-out: IZ; outline: as §4
[26] = system: Staphylococcus epidermidis; test: Antimicrobial activity against Staphylococcus epidermidis at 200 ug/mL by disc-diffusion method; format: functional; settings: read-out: IZ; outline: as §4
Candida albicans [27] = test: Antimicrobial activity against Candida albicans ATCC 10231 at 100 ug/mL by disc-diffusion method; format: functional; settings: read-out: IZ; outline: as §4
Staphylococcus aureus [28] = test: Antimicrobial activity against Staphylococcus aureus ATCC 25923 at 200 ug/mL by disc-diffusion method; format: functional; settings: read-out: IZ; outline: as §4
Aspergillus sp. [29] = test: Antimicrobial activity against Aspergillus sp. at 100 ug/mL by disc-diffusion method; format: functional; settings: read-out: IZ; outline: as §4
Aspergillus sp. [30] = test: Antimicrobial activity against Aspergillus sp. at 200 ug/mL by disc-diffusion method; format: functional; settings: read-out: IZ; outline: as §4
Proteus vulgaris [31] = test: Antimicrobial activity against Proteus vulgaris at 100 ug/mL by disc-diffusion method; format: functional; settings: read-out: IZ; outline: as §4
Streptococcus agalactiae [32] = test: Antimicrobial activity against Streptococcus agalactiae at 200 ug/mL by disc-diffusion method; format: functional; settings: read-out: IZ; outline: as §4
Escherichia coli [33] = test: Antimicrobial activity against Escherichia coli ATCC 25922 at 100 ug/mL by disc-diffusion method; format: functional; settings: read-out: IZ; outline: as §4
Candida albicans [34] = test: Antimicrobial activity against Candida albicans ATCC 10231 after 24 hrs by microdilution assay; format: functional; settings: ATCC 10231, 24 h
Streptococcus agalactiae [35] = test: Antimicrobial activity against Streptococcus agalactiae at 100 ug/mL by disc-diffusion method; format: functional; settings: read-out: IZ; outline: as §4

SMILES: COc1ccc(N2CCn3c(COc4ccc(Cl)cc4)nnc32)cc1
- viability at 100 µM [1]: 64.6%
- logKw [2]: 1.88
- viability at 1 µM (HeLa [3]): 81.5%
- logKw [4]: 1.54
- viability at 50 µM [5]: 98.4%
- viability at 50 µM [6]: 67.1%
- logKw [7]: 1.52
- viability at 1 µM [8]: 80.3%
- viability at 100 µM [9]: 94.9%
- viability at 100 µM (HeLa [10]): 68.9%
- viability at 50 µM (HeLa [11]): 72.1%
- viability at 1 µM [12]: 99.7%

SMILES: c1ccc(N2CCn3cnnc32)cc1
- viability at 100 µM [1]: 85.6%
- logKw [2]: 1.62
- viability at 1 µM (HeLa [3]): 73.2%
- logKw [4]: 1.37
- viability at 50 µM [5]: 102%
- viability at 50 µM [6]: 89.5%
- logKw [7]: 1.16
- viability at 1 µM [8]: 97.6%
- viability at 100 µM [9]: 97.6%
- viability at 100 µM (HeLa [10]): 72.8%
- viability at 50 µM (HeLa [11]): 75.4%
- viability at 1 µM [12]: 99.3%

SMILES: Clc1ccc(N2CCn3cnnc32)cc1Cl
- logKw [2]: 2.92
- logKw [4]: 2.11
- logKw [7]: 2.49

SMILES: c1ccc(OCc2nnc3n2CCN3c2ccccc2)cc1
- viability at 100 µM [1]: 83%
- logKw [2]: 1.62
- viability at 1 µM (HeLa [3]): 85.3%
- logKw [4]: 1.37
- viability at 50 µM [5]: 99%
- viability at 50 µM [6]: 87.6%
- logKw [7]: 1.78
- viability at 1 µM [8]: 91.7%
- viability at 100 µM [9]: 101%
- viability at 100 µM (HeLa [10]): 70.3%
- viability at 50 µM (HeLa [11]): 71.1%
- viability at 1 µM [12]: 104%

SMILES: Sc1nnc2n1CCN2c1ccc(Cl)cc1
- zone of inhibition at 100 µg/mL (Klebsiella aerogenes [13]): 0 mm
- zone of inhibition at 100 µg/mL (Streptococcus pyogenes [14]): 0 mm
- zone of inhibition at 200 µg/mL (Streptococcus pyogenes [15]): 0 mm
- zone of inhibition at 100 µg/mL [16]: 0 mm
- zone of inhibition at 100 µg/mL (Klebsiella pneumoniae [17]): 0 mm
- zone of inhibition at 200 µg/mL (Klebsiella aerogenes [18]): 0 mm
- zone of inhibition at 200 µg/mL (Candida albicans [19]): 17 mm
- zone of inhibition at 100 µg/mL (Staphylococcus aureus [20]): 0 mm
- zone of inhibition at 100 µg/mL (Pseudomonas aeruginosa [21]): 0 mm
- zone of inhibition at 200 µg/mL (Klebsiella pneumoniae [22]): 0 mm
- zone of inhibition at 200 µg/mL (Escherichia coli [23]): 0 mm
- zone of inhibition at 200 µg/mL (Pseudomonas aeruginosa [24]): 0 mm
- zone of inhibition at 200 µg/mL (Proteus vulgaris [25]): 0 mm
- zone of inhibition at 200 µg/mL [26]: 0 mm
- zone of inhibition at 100 µg/mL (Candida albicans [27]): 17 mm
- zone of inhibition at 200 µg/mL (Staphylococcus aureus [28]): 0 mm
- zone of inhibition at 100 µg/mL (Aspergillus sp. [29]): 0 mm
- zone of inhibition at 200 µg/mL (Aspergillus sp. [30]): 0 mm
- zone of inhibition at 100 µg/mL (Proteus vulgaris [31]): 0 mm
- logKw [7]: -0.09
- zone of inhibition at 200 µg/mL (Streptococcus agalactiae [32]): 0 mm
- zone of inhibition at 100 µg/mL (Escherichia coli [33]): 0 mm
- MIC (Candida albicans [34]): 30.9 µM (≈ 7.81 µg/mL)
- zone of inhibition at 100 µg/mL (Streptococcus agalactiae [35]): 0 mm

SMILES: Cc1ccc(N2CCn3c(COc4ccc(Cl)cc4)nnc32)cc1
- viability at 100 µM [1]: 64.7%
- logKw [2]: 4.27
- viability at 1 µM (HeLa [3]): 89%
- logKw [4]: 3.04
- viability at 50 µM [5]: 39.5%
- viability at 50 µM [6]: 68.4%
- logKw [7]: 3.55
- viability at 1 µM [8]: 88.1%
- viability at 100 µM [9]: 39.9%
- viability at 100 µM (HeLa [10]): 77.9%
- viability at 50 µM (HeLa [11]): 78.3%
- viability at 1 µM [12]: 104%
